Data from ChEMBL document CHEMBL4028809, “Dual-tail approach to discovery of novel carbonic anhydrase IX inhibitors by simultaneously matching the hydrophobic and hydrophilic halves of the active site” (Eur J Med Chem, 2017).
Active and inactive are the calls of the source. The rule behind the calls is not given here.

Tests used:
Carbonic anhydrase 9 = Carbonic anhydrase 9 (Homo sapiens, UniProt Q16790); assay: Inhibition of recombinant human carbonic anhydrase 9 using 4-nitrophenylacetate as substrate pretreated for 15 mins prior to test by spectrophotometric method
Carbonic anhydrase 2 = Carbonic anhydrase 2 (Homo sapiens, UniProt P00918); assay: Inhibition of recombinant human carbonic anhydrase 2 using 4-nitrophenylacetate as substrate pretreated for 15 mins prior to test by spectrophotometric method
MDA-MB-231 [1] = assay: Cytotoxicity against human MDA-MB-231 cells assessed as cell viability at 100 uM after 72 hrs under normoxic condition by MTT assay; assay type: functional; conditions: for viability at 100 µM: MDA-MB-231, 72 h, read-out: Activity
Procedure, shortened: (§1)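 HT-29 or MDA-MB-231 cells seeded at 5 × 10^4 per well and stabilized 24 h at 37 °C, then exposed to a single 0.1 mM dose for 72 h, in hypoxia (0.5% O2, 5% CO2, balance N2, modular chamber) or normoxia (20% O2, 5% CO2). MTT at 5 mg/mL added for 4 h; formazan dissolved in DMSO; absorbance read at 540 nm.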

HT-29 [2] = assay: Cytotoxicity against human HT-29 cells assessed as cell viability at 100 uM after 72 hrs under normoxic condition by MTT assay relative to control; assay type: functional; conditions: for viability at 100 µM: HT-29, 72 h, read-out: Activity; procedure, shortened: as §1
HT-29 [3] = assay: Cytotoxicity against human HT-29 cells assessed as cell viability at 100 uM after 72 hrs under hypoxic condition condition by MTT assay relative to control; assay type: functional; conditions: for viability at 100 µM: HT-29, 72 h, read-out: Activity; procedure, shortened: as §1
MDA-MB-231 [4] = assay: Cytotoxicity against human MDA-MB-231 cells assessed as cell viability at 100 uM after 72 hrs under hypoxic condition by MTT assay; assay type: functional; conditions: for viability at 100 µM: MDA-MB-231, 72 h, read-out: Activity; procedure, shortened: as §1

Structure (SMILES) | IC50 (Carbonic anhydrase 9) | IC50 (Carbonic anhydrase 2) | viability at 100 µM (MDA-MB-231 [1]) | viability at 100 µM (HT-29 [2]) | viability at 100 µM (HT-29 [3]) | viability at 100 µM (MDA-MB-231 [4]) | Activity (MDA-MB-231 [1]) | Activity (HT-29 [2]) | Activity (HT-29 [3]) | Activity (MDA-MB-231 [4])
COc1ccc(/C=C/C(=O)O)cc1 [4-METHOXYCINNAMIC ACID] | 850000 nM | 760000 nM |  |  |  |  |  |  |  | 
COc1cc(OC)c(OC)cc1/C=C/C(=O)N[C@@H]1[C@@H](O)[C@H](O)[C@@H](CO)O[C@H]1NC(=S)Nc1ccc(S(N)(=O)=O)cc1 | 37 nM |  | 89 to 99% | 73 to 79% | 63 to 77% | 69.5 to 79.9% |  |  |  | 
COc1ccccc1/C=C/C(=O)N[C@@H]1[C@@H](O)[C@H](O)[C@@H](CO)O[C@H]1NC(=S)Nc1ccc(S(N)(=O)=O)cc1 | 60 nM |  | 89 to 99% | 73 to 79% | 63 to 77% | 69.5 to 79.9% |  |  |  | 
CC(=O)Nc1nnc(S(N)(=O)=O)s1 |  |  |  |  |  |  | inactive | inactive | inactive | inactive
COc1ccc(/C=C/C(=O)N[C@H]2[C@H](OC)O[C@H](CO)[C@@H](O)[C@@H]2O)cc1 | 20000 nM |  |  |  |  |  |  |  |  | 
COc1ccc(/C=C/C(=O)N[C@@H]2[C@@H](O)[C@H](O)[C@@H](CO)O[C@H]2NC(=S)Nc2ccc(S(N)(=O)=O)cc2)cc1 | 152 nM |  | 89 to 99% | 73 to 79% | 63 to 77% | 69.5 to 79.9% |  |  |  | 
COc1cccc(/C=C/C(=O)N[C@@H]2[C@@H](O)[C@H](O)[C@@H](CO)O[C@H]2NC(=S)Nc2ccc(S(N)(=O)=O)cc2)c1 | 95 nM |  | 89 to 99% | 73 to 79% | 63 to 77% | 69.5 to 79.9% |  |  |  | 
COc1cccc(/C=C/C(=O)N[C@@H]2[C@@H](O)[C@H](O)[C@@H](CO)O[C@H]2NC(=S)Nc2ccc(S(N)(=O)=O)cc2)c1OC | 33 nM |  | 89 to 99% | 73 to 79% | 63 to 77% | 69.5 to 79.9% |  |  |  | 
N[C@@H]1[C@@H](O)[C@H](O)[C@@H](CO)O[C@H]1NC(=S)Nc1ccc(S(N)(=O)=O)cc1 | 667 nM | 203 nM |  |  |  |  |  |  |  | 
COc1ccc(/C=C/C(=O)N[C@@H]2[C@@H](O)[C@H](O)[C@@H](CO)O[C@H]2NC(=S)Nc2ccc(S(N)(=O)=O)cc2)c(OC)c1 | 7 nM |  |  |  |  |  | inactive | inactive | inactive | inactive
COc1cc(/C=C/C(=O)N[C@@H]2[C@@H](O)[C@H](O)[C@@H](CO)O[C@H]2NC(=S)Nc2ccc(S(N)(=O)=O)cc2)cc(OC)c1OC | 46 nM |  | 89 to 99% | 73 to 79% | 63 to 77% | 69.5 to 79.9% |  |  |  | 
